Measurements as given in ChEMBL document CHEMBL1145030, “Novel pyrazolo[3,4-d]pyrimidine-based inhibitors of Staphlococcus aureus DNA polymerase III: design, synthesis, and biological evaluation” (J Med Chem, 2003).
Values after ≈ are worked out from the molar mass of the structure shown. Active and inactive are the calls of the source. The calls are words filed in the database; no cut-off is given here.

Key:
Enterococcus faecium = assay: Antibacterial activity against Enterococcus faecium; type: functional
Procedure, shortened: (§1)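 Broth microdilution MIC against B. subtilis F2, E. faecium RLA-1, S. aureus MB2865 and S. pneumoniae MCL5350. Compounds were DMSO stocks, serially 2-fold diluted from 100 μM final, at 5% final DMSO, with a DMSO vehicle control. Wells were inoculated from cultures diluted in PBS and incubated overnight at 37 °C. MIC was scored visually as the lowest concentration preventing growth.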

Nucleic Acid [1] = assay: Inhibitory activity against DNA polymerase III (DNA pol III) of Staphylococcus aureus; type: nucleic-acid assay
Procedure, shortened: (§2)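 S. aureus pol III was PCR-cloned into pET15, expressed in BL21 (1 mM IPTG), and purified on HiTrapQ then HiTrap Blue. Enzyme-started, it ran 30 min at 30 °C and was stopped with cold TCA/NaPPi. Incorporation was read by filter capture and scintillation counting.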

Streptococcus pneumoniae = assay: Antibacterial activity against Streptococcus pneumoniae; type: functional; procedure, shortened: as §1
Staphylococcus aureus = assay: Antibacterial activity against Staphylococcus aureus; type: functional; procedure, shortened: as §1
Nucleic Acid [2] = assay: Inhibitory activity against DNA polymerase III (DNA pol III) of Staphylococcus aureus at a concentration of 500 uM; type: nucleic-acid assay; procedure, shortened: as §2
Bacillus subtilis = assay: Antibacterial activity against Bacillus subtilis; type: functional; procedure, shortened: as §1
Nucleic Acid [3] = assay: Inhibitory activity against DNA polymerase III (DNA pol III) of Staphylococcus aureus at a concentration of 500 uM; NA means Inactive; type: nucleic-acid assay; procedure, shortened: as §2

Question: What does the source list for `Cc1ccc(Nc2nc(O)c3c[nH]nc3n2)cc1Cl`?
Answer: MIC (Enterococcus faecium): 28 µg/mL (≈ 102 µM); IC50 (Nucleic Acid [1]): 214 µM; MIC (Streptococcus pneumoniae): 14 µg/mL (≈ 50.8 µM); MIC (Staphylococcus aureus): 14 µg/mL (≈ 50.8 µM); inhibition (Nucleic Acid [2]): 62%; MIC (Bacillus subtilis): 7 µg/mL (≈ 25.4 µM)

Question: How did the NA (Nucleic Acid [3]) turn out when `Oc1[nH]c(NCc2ccccc2Cl)nc2nncc1-2` was run?
Answer: The NA was “inactive”.

Question: For `COc1cccc(CNc2nc(O)c3c[nH]nc3n2)c1`, which NA (Nucleic Acid [3]) is on record?
Answer: The NA was “inactive”.

Question: With `Cc1ccc(CNc2nc(O)c3c[nH]nc3n2)c(C)c1` as the molecule, how does the inhibition (Nucleic Acid [3]) read?
Answer: Its inhibition is 12%.

Question: How did the MIC (Enterococcus faecium) turn out when `Cc1ccc(Nc2nc(O)c3c[nH]nc3n2)cc1I` was run?
Answer: The MIC was 18 µg/mL (≈ 49 µM).

Question: What about the IC50 (Nucleic Acid [1]) of the same molecule?
Answer: The IC50 was 71 µM.

Question: And the MIC (Streptococcus pneumoniae)?
Answer: Its MIC is 9 µg/mL (≈ 24.5 µM).

Question: And the MIC (Staphylococcus aureus)?
Answer: The MIC was 9 µg/mL (≈ 24.5 µM).

Question: What about the inhibition (Nucleic Acid [2]) of the same molecule?
Answer: The inhibition was 86%.

Question: What about the MIC (Bacillus subtilis) of the same molecule?
Answer: The MIC was 9 µg/mL (≈ 24.5 µM).

Question: Which inhibition (Nucleic Acid [2]) does the source give for `Oc1[nH]c(NCc2ccccc2)nc2nncc1-2` here?
Answer: The inhibition was 32%.

Question: What does the source list for `CCc1cc(Nc2nc(O)c3c[nH]nc3n2)ccc1C`?
Answer: MIC (Enterococcus faecium): 13 µg/mL (≈ 48.3 µM); IC50 (Nucleic Acid [1]): 68 µM; MIC (Streptococcus pneumoniae): 13 µg/mL (≈ 48.3 µM); MIC (Staphylococcus aureus): 27 µg/mL (≈ 100 µM); inhibition (Nucleic Acid [2]): 88%; MIC (Bacillus subtilis): 7 µg/mL (≈ 26 µM)

Question: `Oc1[nH]c(NCc2ccc(Br)cc2)nc2nncc1-2` was tested. Which inhibition (Nucleic Acid [2]) did it give?
Answer: Its inhibition is 23%.

Question: For `Cc1ccc(Nc2nc(O)c3c[nH]nc3n2)cc1Br`, which MIC (Enterococcus faecium) is on record?
Answer: The MIC was 16 µg/mL (≈ 50 µM).

Question: And the IC50 (Nucleic Acid [1])?
Answer: Its IC50 is 129 µM.

Question: And the MIC (Streptococcus pneumoniae)?
Answer: The MIC was 8 µg/mL (≈ 25 µM).

Question: What about the MIC (Staphylococcus aureus) of the same molecule?
Answer: Its MIC is 8 µg/mL (≈ 25 µM).

Question: What about the inhibition (Nucleic Acid [2]) of the same molecule?
Answer: The inhibition was 69%.

Question: What about the MIC (Bacillus subtilis) of the same molecule?
Answer: Its MIC is 8 µg/mL (≈ 25 µM).

Question: For `COc1ccc(CNc2nc(O)c3c[nH]nc3n2)cc1`, which inhibition (Nucleic Acid [2]) is on record?
Answer: Its inhibition is 10%.

Question: Which results are given for `Cc1ccc(Nc2nc(O)c3c[nH]nc3n2)cc1C`?
Answer: MIC (Streptococcus pneumoniae): 26 µg/mL (≈ 102 µM); inhibition (Nucleic Acid [2]): 36%; MIC (Bacillus subtilis): 13 µg/mL (≈ 50.9 µM)

Question: Which NA (Nucleic Acid [3]) does the source give for `Oc1[nH]c(NCc2cccc(C(F)(F)F)c2)nc2nncc1-2` here?
Answer: Its NA is “inactive”.

Question: Which results are given for `Oc1[nH]c(NCc2ccc(Cl)c(Cl)c2)nc2nncc1-2`?
Answer: IC50 (Nucleic Acid [1]): 108 µM; inhibition (Nucleic Acid [2]): 58%

Question: With `CC(C)c1ccc(CNc2nc(O)c3c[nH]nc3n2)cc1` as the molecule, how does the NA (Nucleic Acid [3]) read?
Answer: Its NA is “inactive”.

Question: How did the inhibition (Nucleic Acid [2]) turn out when `Oc1[nH]c(NCc2ccc(F)c(Cl)c2)nc2nncc1-2` was run?
Answer: Its inhibition is 24%.
